The source made the active and inactive calls. The calls are words filed in the database; no cut-off is given here.
How the values were obtained:
Neisseria meningitidis = assay: Inhibition of Neisseria meningitidis heme oxygenase-mediated biliveridin production in Escherichia coli BL21 at 1500 uM
How it was run: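 E. coli BL21(DE3) with leaky nm-HO expression grown overnight (16 h) in LB with 100 µg/mL ampicillin, with or without 1500 µM compound, no iron restriction. Cells lysed with 50 µM β/δ-biliverdin added as internal standard. Biliverdin extracted into chloroform, converted to dimethyl esters, analysed by HPLC. α-Biliverdin peak integrated against the standard.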

Pseudomonas aeruginosa [1] = assay: Growth inhibition of Pseudomonas aeruginosa MPA01 at >250 uM; format: functional, organism-based
How it was run: (§1)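 MPA01 grown 8 h at 37 °C, then diluted to OD600 0.05 in iron-restricted succinate minimal medium pH 7.0 with heme as iron source. Compound added from DMSO at 10-1500 µM. Incubated 10 h at 37 °C with aeration in 96-well format, then OD600 read.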

Pseudomonas aeruginosa [2] = assay: Growth inhibition of Pseudomonas aeruginosa MPA01 at <250 uM; format: functional, organism-based; how it was run: as §1
Pseudomonas aeruginosa [3] = assay: Growth inhibition of Pseudomonas aeruginosa MPA01 in presence of haemoglobin; format: functional; parameters: scale not given: the % may be the effect or the level left
How it was run: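 MPA01 diluted to OD600 0.05 in succinate minimal medium pH 7.0 with 25 µM hemoglobin as sole iron source, with or without compound (DMSO). 10 h endpoint OD600 at 0-1500 µM, or hourly OD600 over 12 h at 500 µM, 37 °C with aeration. Compared with 40 µM Fe(III) pyoverdine cultures. Mean of three experiments.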

[4] = Binding affinity to Neisseria meningitidis heme oxygenase
How it was run: (§2)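 Fluorescence titration of purified apoprotein (1 µM; residual biliverdin removed by chromatofocusing) in 20 mM Tris-HCl pH 7.5. Compound added at 0.05-500 µM from DMSO stock. Mean of three experiments.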

Heme oxygenase = target: T1, Heme oxygenase (Pseudomonas aeruginosa, UniProt O69002); assay: Binding affinity to Pseudomonas aeruginosa heme oxygenase; how it was run: as §2
T1 sequence (O69002 whole entry): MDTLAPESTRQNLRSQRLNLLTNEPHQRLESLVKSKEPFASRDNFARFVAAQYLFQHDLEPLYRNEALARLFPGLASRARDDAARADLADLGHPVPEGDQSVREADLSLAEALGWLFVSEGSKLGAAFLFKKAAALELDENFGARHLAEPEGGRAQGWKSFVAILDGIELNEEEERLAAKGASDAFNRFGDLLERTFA

O=C(Cc1ccc(Cl)cc1)N/N=C/c1c[nH]c2ccccc12
Activity (Neisseria meningitidis): Active | Activity (Pseudomonas aeruginosa [1]): Active | Activity (Pseudomonas aeruginosa [2]): inactive | Activity (Pseudomonas aeruginosa [3]): 40% | Kd [4]: 14.1 µM

O=C1C(O)=C/C(=N\c2ccccc2O)c2ccccc21
Kd (Heme oxygenase): 72.8 µM | Activity (Neisseria meningitidis): inactive | Activity (Pseudomonas aeruginosa [2]): inactive | Kd [4]: 28.8 µM

O=C(O)/C=C/C(=O)Nc1ccc(Nc2ccccc2)cc1
Kd (Heme oxygenase): 20.1 µM | Activity (Neisseria meningitidis): Active | Activity (Pseudomonas aeruginosa [1]): Active | Activity (Pseudomonas aeruginosa [2]): inactive | Activity (Pseudomonas aeruginosa [3]): 40% | Kd [4]: 15.6 µM

O=C(Nc1ccc(-c2cn3ccccc3n2)cc1)c1ccccc1[N+](=O)[O-]
Kd (Heme oxygenase): 6.1 µM | Activity (Neisseria meningitidis): Active | Activity (Pseudomonas aeruginosa [2]): inactive | Kd [4]: 20.9 µM

O=C(NNC(=O)c1ccncc1)c1ccncc1
Activity (Neisseria meningitidis): inactive | Activity (Pseudomonas aeruginosa [2]): inactive

CN(C)c1ccc(/C=N/NC(=N)N)cc1
Activity (Neisseria meningitidis): Active | Activity (Pseudomonas aeruginosa [2]): inactive | Kd [4]: 22.9 µM

N=C(N/N=C\c1cccnc1)N/N=C\c1cccnc1
Activity (Neisseria meningitidis): Active | Activity (Pseudomonas aeruginosa [2]): inactive | Kd [4]: 12.2 µM

Source: ChEMBL document CHEMBL1148707, “Inhibition of the bacterial heme oxygenases from Pseudomonas aeruginosa and Neisseria meningitidis: novel antimicrobial targets” (J Med Chem, 2007)
